ChEMBL document CHEMBL1138684, “Determinants of retinoid X receptor transcriptional antagonism” (J Med Chem, 2004)
One block for each compound: values may come before it.

Key:
[1] = target: T1, Retinoic acid receptor RXR-alpha (Homo sapiens, UniProt P19793); assay: Inhibition of [3H]9-cis-retinoic acid binding to human retinoid X receptor alpha ligand-binding domain expressed in Escherichia coli
T1 sequence (P19793 whole entry): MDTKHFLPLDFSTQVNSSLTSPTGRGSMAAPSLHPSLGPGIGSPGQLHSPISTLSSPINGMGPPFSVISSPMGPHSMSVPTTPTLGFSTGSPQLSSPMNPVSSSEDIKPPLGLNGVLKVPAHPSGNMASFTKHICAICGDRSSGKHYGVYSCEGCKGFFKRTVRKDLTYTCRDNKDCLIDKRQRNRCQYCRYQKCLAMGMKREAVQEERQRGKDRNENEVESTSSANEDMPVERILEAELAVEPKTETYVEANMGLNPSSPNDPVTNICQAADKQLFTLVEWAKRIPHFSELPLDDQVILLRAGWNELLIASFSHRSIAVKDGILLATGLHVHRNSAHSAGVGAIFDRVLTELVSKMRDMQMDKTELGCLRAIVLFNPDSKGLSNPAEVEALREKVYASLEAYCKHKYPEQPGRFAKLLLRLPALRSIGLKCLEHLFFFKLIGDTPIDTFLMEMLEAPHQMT

[2] = target: T2, Retinoic acid receptor beta (Homo sapiens) (UniProt P10826); assay: Antagonism of retinoic acid receptor beta activity induced by retinoic acid at 10e-5 M; type: functional
T2 sequence (whole entry): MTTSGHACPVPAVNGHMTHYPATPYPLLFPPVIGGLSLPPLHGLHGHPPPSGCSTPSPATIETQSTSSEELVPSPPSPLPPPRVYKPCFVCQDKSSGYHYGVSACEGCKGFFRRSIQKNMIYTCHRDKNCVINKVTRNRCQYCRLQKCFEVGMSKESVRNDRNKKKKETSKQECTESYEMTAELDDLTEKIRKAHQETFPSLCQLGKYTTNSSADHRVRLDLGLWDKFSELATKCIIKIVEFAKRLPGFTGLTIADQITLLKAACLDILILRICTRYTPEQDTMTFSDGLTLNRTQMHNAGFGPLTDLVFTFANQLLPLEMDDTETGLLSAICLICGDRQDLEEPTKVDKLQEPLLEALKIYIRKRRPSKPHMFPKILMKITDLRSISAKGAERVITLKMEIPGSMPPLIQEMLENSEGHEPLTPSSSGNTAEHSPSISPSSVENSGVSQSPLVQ
Outline: (§1)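 CV-1 cells kept in DMEM with 10% FCS and seeded 16-24 h before calcium precipitation cotransfection: RARα, β or γ vector (100 µg) with (TREpal)2-tk-CAT or CRBP-I-tk-CAT reporter (200 µg), plus β-gal vector. At 20 h, medium switched to 5% charcoal-stripped FCS. Cells got 1 × 10^-7 M trans-RA ± test agent for 24 h. CAT normalized to β-gal, as % of trans-RA alone.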

[3] = target: T2, Retinoic acid receptor beta (Homo sapiens); assay: Antagonism of retinoic acid receptor beta activity induced by retinoic acid at 10e-7 M; type: functional; outline: as §1
[4] = target: T3, Retinoic acid receptor alpha (Homo sapiens) (UniProt P10276); assay: Antagonism of retinoic acid receptor alpha activity induced by retinoic acid at 10e-5 M; type: functional; outline: as §1
T3 sequence (whole entry): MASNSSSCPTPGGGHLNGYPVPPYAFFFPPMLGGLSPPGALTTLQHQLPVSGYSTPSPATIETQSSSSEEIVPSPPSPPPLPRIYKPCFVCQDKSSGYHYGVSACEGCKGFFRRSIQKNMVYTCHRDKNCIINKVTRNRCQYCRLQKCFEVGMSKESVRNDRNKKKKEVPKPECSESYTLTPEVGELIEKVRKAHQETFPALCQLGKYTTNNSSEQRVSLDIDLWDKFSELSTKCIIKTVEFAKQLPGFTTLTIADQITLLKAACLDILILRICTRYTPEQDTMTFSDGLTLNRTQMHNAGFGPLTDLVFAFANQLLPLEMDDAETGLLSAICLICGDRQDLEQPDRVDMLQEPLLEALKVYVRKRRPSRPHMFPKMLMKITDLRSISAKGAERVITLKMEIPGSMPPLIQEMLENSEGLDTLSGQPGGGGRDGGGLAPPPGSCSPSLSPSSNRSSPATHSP

[5] = target: T4, Retinoic acid receptor gamma (Homo sapiens) (UniProt P13631); assay: Antagonism of retinoic acid receptor gamma activity induced by retinoic acid at 10e-6 M; type: functional; outline: as §1
T4 sequence (whole entry): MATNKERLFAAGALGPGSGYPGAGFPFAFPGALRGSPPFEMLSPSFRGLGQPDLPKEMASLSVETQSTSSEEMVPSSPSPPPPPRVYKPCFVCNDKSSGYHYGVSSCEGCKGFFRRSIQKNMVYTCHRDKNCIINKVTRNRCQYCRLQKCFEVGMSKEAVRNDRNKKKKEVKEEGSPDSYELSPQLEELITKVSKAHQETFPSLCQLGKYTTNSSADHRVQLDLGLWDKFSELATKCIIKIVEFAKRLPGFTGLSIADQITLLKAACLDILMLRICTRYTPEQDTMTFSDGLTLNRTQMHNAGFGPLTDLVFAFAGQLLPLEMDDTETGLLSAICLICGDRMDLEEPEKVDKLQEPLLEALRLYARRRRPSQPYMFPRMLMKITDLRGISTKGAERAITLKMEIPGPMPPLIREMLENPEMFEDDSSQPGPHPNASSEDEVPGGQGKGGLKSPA

[6] = target: T3, Retinoic acid receptor alpha (Homo sapiens); assay: Antagonism of retinoic acid receptor alpha activity induced by retinoic acid at 10e-7 M; type: functional; outline: as §1
[7] = target: T3, Retinoic acid receptor alpha (Homo sapiens); assay: Antagonism of retinoic acid receptor alpha activity induced by retinoic acid at 10e-6 M; type: functional; outline: as §1
[8] = target: T4, Retinoic acid receptor gamma (Homo sapiens); assay: Antagonism of retinoic acid receptor gamma activity induced by retinoic acid at 10e-7 M; type: functional; outline: as §1
[9] = target: T4, Retinoic acid receptor gamma (Homo sapiens); assay: Antagonism of retinoic acid receptor gamma activity induced by retinoic acid at 10e-5 M; type: functional; outline: as §1
[10] = target: T2, Retinoic acid receptor beta (Homo sapiens); assay: Antagonism of retinoic acid receptor beta activity induced by retinoic acid at 10e-6 M; type: functional; outline: as §1
[11] = target: T5, Retinoic acid receptor RXR-alpha (Homo sapiens) (UniProt P19793); assay: Antagonism of retinoid X receptor alpha activity induced by retinoic acid […] at 10e-6 M; type: functional
T5 sequence (whole entry): T1 sequence (P19793 whole entry)
Outline: (§2)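 CV-1 cells in DMEM/10% FCS, cotransfected by calcium precipitation with RXRα vector (20 µg), CRBP-II-tk-CAT reporter (200 µg) and β-gal vector. At 20 h, medium changed to 5% charcoal-stripped FCS. Cells treated 24 h with 1 × 10^-7 M 9-cis-RA ± test agent. CAT activity normalized to β-gal, expressed relative to 9-cis-RA alone as 100%.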

[12] = target: T5, Retinoic acid receptor RXR-alpha (Homo sapiens); assay: Antagonism of retinoid X receptor alpha activity induced by retinoic acid […] at 10e-7 M; type: functional; outline: as §2
[13] = target: T5, Retinoic acid receptor RXR-alpha (Homo sapiens); assay: Antagonism of retinoid X receptor alpha activity induced by retinoic acid […] at 10e-5 M; type: functional; outline: as §2

Compound: Cc1cc2c(cc1C(=C1CC1)c1ccc(C(=O)O)cc1)C(C)(C)CCC2(C)C
IC50 [1]: 21 nM

Compound: CCCCOc1cc2c(cc1C(=C1CC1)c1ccc(C(=O)O)cn1)C(C)(C)CCC2(C)C
IC50 [1]: 10 nM

Compound: CCCOc1cc2c(cc1C(=C1CC1)c1ccc(C(=O)O)cn1)C(C)(C)CCC2(C)C
IC50 [1]: 6 nM

Compound: C=C(c1ccc(C(=O)O)cc1)c1cc2c(cc1CCCC)C(C)(C)CCC2(C)C
Relative activation [2]: 84% | Relative activation [3]: 94% | Relative activation [4]: 20% | Relative activation [5]: 94% | Relative activation [6]: 75% | Relative activation [7]: 30% | Relative activation [8]: 89% | Relative activation [9]: 110% | Relative activation [10]: 102% | Relative activation [11]: 130% | Relative activation [12]: 114% | Relative activation [13]: 150%

More lines, now with the values ahead:

Relative activation [2]: 65% | Relative activation [3]: 98% | Relative activation [4]: 22% | Relative activation [5]: 99% | Relative activation [6]: 82% | Relative activation [7]: 45% | Relative activation [8]: 95% | Relative activation [9]: 91% | Relative activation [10]: 88% | Relative activation [11]: 88% | Relative activation [12]: 115% | Relative activation [13]: 48% | IC50 [1]: 500 nM
Compound: CCCCc1cc2c(cc1C(=C1CC1)c1ccc(C(=O)O)cc1)C(C)(C)CCC2(C)C

IC50 [1]: 270 nM
Compound: CCCCOc1cc2c(cc1C(=C1CC1)c1ccc(C(=O)O)cc1)C(C)(C)CCC2(C)C

IC50 [1]: 120 nM
Compound: CCCOc1cc2c(cc1C(=C1CC1)c1ccc(C(=O)O)cc1)C(C)(C)CCC2(C)C
